Compounds with a hit are over-represented: about 1.6% of the library has one in this group of screens.
ASAP1 inh – inhibitors of human ASAP1 ArfGAP activity; 360,000 compounds, 0.19% hits; Q9ULH1; AID 624377; inhibition, % at 16.5 µM; ASAP1-stimulated ARF1 GTP hydrolysis, GDP FP detection; in the data active = inhibition above about 25%;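 also: 0% = vehicle with enzyme and substrate and 100% = no enzyme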
Target sequence (Q9ULH1 325-724 limits assumed): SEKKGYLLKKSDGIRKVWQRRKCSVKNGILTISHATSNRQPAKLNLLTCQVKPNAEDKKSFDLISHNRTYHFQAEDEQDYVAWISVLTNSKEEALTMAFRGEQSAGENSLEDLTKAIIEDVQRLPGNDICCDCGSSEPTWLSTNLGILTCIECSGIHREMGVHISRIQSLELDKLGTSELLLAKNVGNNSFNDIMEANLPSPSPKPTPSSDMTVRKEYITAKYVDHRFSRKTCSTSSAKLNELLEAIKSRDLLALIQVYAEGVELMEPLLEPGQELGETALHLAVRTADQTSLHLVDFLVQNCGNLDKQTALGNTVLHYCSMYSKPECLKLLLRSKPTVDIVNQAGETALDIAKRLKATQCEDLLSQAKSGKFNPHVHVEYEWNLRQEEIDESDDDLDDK
Neddyl block – cullin neddylation inhibition; P61081+Q13564; TR-FRET cullin neddylation, biochemical; inhibition, % at 25 µM; 360,000 compounds, 0.58% hits; in the data active = inhibition above about 36%
H9c2 protect – protects H9c2 cardiomyocytes from peroxide injury; H2O2 injury protection, ATPLite, 2 h; protection from H2O2 cell death, % at 20 µM; 360,000 compounds, 0.63% hits; AID 588492;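 active = compounds giving at least 50% protection of heart cells from peroxide-induced death in the single-dose screen, raw or plate-pattern-corrected value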;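 also: 0% = DMSO wells with peroxide and 100% = DMSO wells without peroxide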
ARFGAP1 inhibitor – inhibitors of rat ARFGAP1 | Q62848 | Arfgap1-stimulated ARF1 GTP hydrolysis, GDP FP detection | inhibition, % at 16.5 µM | 360,000 compounds, 0.26% hits | AID 651572;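 active = inhibition above a per-plate limit, mean inhibition of low control wells plus 3 SD, cut at about 25% in these data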;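 also: 0% = DMSO wells with enzyme and 100% = wells lacking Arfgap1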
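material = rat Arfgap1 catalytic domain, aa 1-136 | also added = human ARF1(Δ1-17)-GTP substrate | compound dosing = one concentration, 16.5 µM, DMSO 1.26% | times = GTP hydrolysis reaction 2 h at 25 °C | measured by = FP, GDP Alexa 633 tracer displaced from anti-GDP antibody, 620/688 nm | evaluation = percent inhibition of Arfgap1-stimulated GTP hydrolysis | replication = single well per compound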
The depositor's hits bear a star.

Screening O=C(CCN1CCN(c2ccccc2)CC1)N/N=C/c1ccccc1O returned ASAP1 inh 1, Neddyl block 42*, H9c2 protect 55* and ARFGAP1 inhibitor 19.
Screening CCN(Cc1ccccc1)C(=O)c1cc2c(=O)oc3ccc(C)cc3c2s1 returned ASAP1 inh -4, Neddyl block -14, H9c2 protect 97* and ARFGAP1 inhibitor -8.
`Cc1ccc2c(c1C)NC(C(=O)O)C1CC=CC21` (stereo not drawn) gave Neddyl block 5 and H9c2 protect -2.
COC(=O)C1=C(C)NC(C)=C(C(=O)OC)C(N2C(=O)CCC2=O)C1 (stereo not drawn) was read as ASAP1 inh 6 and ARFGAP1 inhibitor -2.
For CCc1nc2ccc(C(=O)N3CCN(C(C)=O)CC3)cn2c1N(C=O)Cc1ccc(OC)cc1 the results were ASAP1 inh -5, Neddyl block 8, H9c2 protect -2 and ARFGAP1 inhibitor -7.
CC(C)c1nc2sc3c(NCc4ccccc4)ncnc3c2c2c1COC(C)(C)C2 was read as ASAP1 inh -7, Neddyl block -51, H9c2 protect -13 and ARFGAP1 inhibitor -1.
`O=C(N/N=C/c1cn(-c2ccccc2)nc1-c1ccc(F)cc1)c1ccc(Br)o1` gave ASAP1 inh 7, Neddyl block 18, H9c2 protect -10 and ARFGAP1 inhibitor -4.
COCc1[nH]nc2c1C(c1ccc(C)cc1)N(c1ccc(OC)cc1)C2=O (stereo not drawn) was read as ASAP1 inh 0 and ARFGAP1 inhibitor 0.
For COc1cccc(/C=C2/NC(=O)N(CC(=O)Nc3ccc(C)cc3)C2=O)c1OCc1cccc(C(=O)O)c1 the results were ASAP1 inh -14, Neddyl block 50*, H9c2 protect 1 and ARFGAP1 inhibitor 1.
For CCN(CC(=O)Nc1ccc(NC(C)=O)cc1)C(=O)/C=C/c1ccccc1 the results were ASAP1 inh -9, Neddyl block -5, H9c2 protect -5 and ARFGAP1 inhibitor -1.
`CCN1CCN(Cc2ccc(NC(=O)c3cc(NC(=O)c4ccno4)cc(OC)c3)cc2C(F)(F)F)CC1` gave ASAP1 inh 9, Neddyl block 2, H9c2 protect -17 and ARFGAP1 inhibitor 1.
For CNC(=O)/C(C#N)=C/c1c(N(Cc2ccccc2)Cc2ccccc2)nc2c(C)cccn2c1=O the results were ASAP1 inh -15, Neddyl block 11, H9c2 protect 20 and ARFGAP1 inhibitor 5.
For CCNC(=O)N1CCN(c2ccc(N3CCN(Cc4ccccc4)[C@@H](C)C3)c(C)c2)[C@H](C)C1 the results were ASAP1 inh 8 and ARFGAP1 inhibitor -1.
`O=C/C(=C\Nc1ccccn1)c1nc2cc(Cl)ccc2o1` gave ASAP1 inh 10, Neddyl block 11, H9c2 protect 56* and ARFGAP1 inhibitor 1.
Screening CCCCn1nc(NC(=O)c2cccs2)c2cc3ccccc3nc21 returned ASAP1 inh 11, H9c2 protect 56* and ARFGAP1 inhibitor 24.
O=C(COc1cccc2c1CCNC2=O)Nc1ccc(Cl)cc1 was read as ASAP1 inh 4, Neddyl block 8, H9c2 protect 64* and ARFGAP1 inhibitor 10.
`COc1ccc2[nH]c(C(=O)N/N=C/c3ccc(O)cc3O)cc2c1` gave ASAP1 inh 10, Neddyl block 48*, H9c2 protect 45 and ARFGAP1 inhibitor 9.
For COC(=O)N1C(=O)[C@](c2ccccc2)(C2CCCCC2)N1C(=O)OC the results were ASAP1 inh 12, Neddyl block -21, H9c2 protect 56* and ARFGAP1 inhibitor -1.
`COc1cccc(CNC(=O)[C@H]2CCCN2C(=O)C2CCCN2C(=O)c2ccc(OC)c(F)c2)c1` (stereo partly drawn) gave ASAP1 inh -2 and ARFGAP1 inhibitor -5.
`COc1ccc(S(=O)(=O)N(C)C[C@@H]2OCc3cn(nn3)CCCC(=O)N([C@@H](C)CO)C[C@H]2C)cc1` gave ASAP1 inh -3, Neddyl block -3, H9c2 protect 0 and ARFGAP1 inhibitor 1.
COc1ccc(C(=O)COC(=O)Cn2cnc3ccccc3c2=O)c(OC)c1 was read as ASAP1 inh 17, Neddyl block 7, H9c2 protect 4 and ARFGAP1 inhibitor 5.
CCCCCn1cc(CCC(=O)Nc2ccc(N(C)c3ccccn3)cc2)c2ccccc21 was read as ASAP1 inh 5 and ARFGAP1 inhibitor 8.
Screening CCN(CC)CCCNc1nc2cc(OC)c(OC)cc2c2nc(-c3cccnc3)nn12 returned ASAP1 inh 16, Neddyl block 12, H9c2 protect 12 and ARFGAP1 inhibitor 16.
